Source: ChEMBL document CHEMBL1150119, “Cytotoxic germacranolides from Inula verbascifolia subsp. methanea” (J Nat Prod, 2002)
In brackets after ≈: the same amount, converted by molar mass.

Tests used:
Type in all cases: functional, cell-based
PC-3 = assay: Cytotoxicity against human PC3 cells after 48 hrs by MTT assay; settings: PC-3, 48 h
Procedure, shortened: (§1)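 Adherent human tumor cells kept in DMEM with 10% FBS, penicillin and streptomycin, at 37 °C under 5% CO₂ and 85% humidity, and subcultured with trypsin-EDTA. Cells were seeded at 5000/well and compounds in DMSO were added 24 h later. After 48 h, medium was swapped for MTT (1 mg/mL final, serum-free phenol-red-free RPMI) for 4 h. Formazan was dissolved in 2-propanol and read at 550 nm against 690 nm reference.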

HT-29 = assay: Cytotoxicity against human HT-29 cells after 48 hrs by MTT assay; settings: HT-29, 48 h; procedure, shortened: as §1
LNCaP = assay: Cytotoxicity against human LNCAP cells expressing androgen receptor after 48 hrs by MTT assay; procedure, shortened: as §1
[1] = Cytotoxicity against human HRT18 cells after 48 hrs by MTT assay; settings: HRT-18, 48 h; procedure, shortened: as §1
HCT-116 = assay: Cytotoxicity against human HCT116 cells after 48 hrs by MTT assay; settings: HCT-116, 48 h; procedure, shortened: as §1
MCF7 = assay: Cytotoxicity against human MCF7 cells expressing estrogen receptor after 48 hrs by MTT assay; settings: MCF7, 48 h; procedure, shortened: as §1

For `C=C1C(=O)O[C@@H]2[C@H]3O[C@]3(C)CC/C=C(\C)[C@@H](OC(=O)CC(C)(O)CC)C[C@@H]12` (some centres undefined), the IC50 (PC-3) was 15.7 µg/mL (≈ 41.5 µM), the IC50 (HT-29) was 11.7 µg/mL (≈ 30.9 µM) and the IC50 (LNCaP) was 30.2 µg/mL (≈ 79.8 µM). It also gave an IC50 [1] of 8.75 µg/mL (≈ 23.1 µM), an IC50 (HCT-116) of 7.1 µg/mL (≈ 18.8 µM) and an IC50 (MCF7) of over 40 µg/mL.

`C=C1C(=O)O[C@@H]2[C@H]3O[C@]3(C)CC/C=C(\C)[C@@H](OC(=O)C(C)C(C)O)C[C@@H]12` (some centres undefined) gave an IC50 (PC-3) of 11.3 µg/mL (≈ 31 µM), an IC50 (HT-29) of 11.7 µg/mL (≈ 32.1 µM) and an IC50 (LNCaP) of 25.4 µg/mL (≈ 69.7 µM). It also gave an IC50 [1] of 13.4 µg/mL (≈ 36.8 µM), an IC50 (HCT-116) of 0.39 µg/mL (≈ 1.07 µM) and an IC50 (MCF7) of over 40 µg/mL.

For `C=C1C(=O)O[C@@H]2[C@H]3O[C@]3(C)CC/C=C(\C)[C@@H](OC(=O)CC(C)(C)O)C[C@@H]12`, the IC50 (PC-3) was 18.2 µg/mL (≈ 49.9 µM), the IC50 (HT-29) was 17.5 µg/mL (≈ 48 µM) and the IC50 (LNCaP) was 34.2 µg/mL (≈ 93.8 µM). It also gave an IC50 [1] of 14.9 µg/mL (≈ 40.9 µM), an IC50 (HCT-116) of 14.1 µg/mL (≈ 38.7 µM) and an IC50 (MCF7) of over 40 µg/mL.

For `COc1cccc2c1C(=O)c1c(O)c3c(c(O)c1C2=O)C[C@@](O)(C(C)=O)C[C@@H]3O[C@H]1C[C@H](N)[C@H](O)[C@H](C)O1.Cl` [DAUNORUBICIN HYDROCHLORIDE], the IC50 (PC-3) was 0.23 µg/mL, the IC50 (HT-29) was 0.072 µg/mL and the IC50 (LNCaP) was 0.011 µg/mL. The IC50 [1] was 0.11 µg/mL, the IC50 (HCT-116) was 0.28 µg/mL and the IC50 (MCF7) was 0.12 µg/mL.
